4 compounds from ChEMBL document CHEMBL1275602, “Daptomycin is effective for treatment of experimental endocarditis due to methicillin-resistant and glycopeptide-intermediate Staphylococcus epidermidis” (Antimicrob Agents Chemother, 2010) can be followed below.

Data set [1] relates to Staphylococcus epidermidis. As to the kind of experiment: Antimicrobial activity against glycopeptide-intermediate Staphylococcus epidermidis NRS6 in acute infective endocarditis rabbit model assessed as bacterial titer per gram of vegetation at 10 mg/kg/day, iv after 48 hrs. In kind it is functional. The procedure, abridged:
(§1)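 New Zealand White rabbits (2 kg) with catheter-induced aortic valve endocarditis were infected i.v. with 1 ml of about 1 × 10^9 CFU/ml 48 h after catheter placement. Dosing started 48 h after infection by computer-controlled i.v. infusion simulating human PK, given over 15 min for 48 h. Animals were killed after 6 half-lives. Vegetations were cultured and reported as log10 CFU/g. Sterile meant no growth, including 1-week broth culture. 15 to 17 animals per arm.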

Data set [2] has as its system Staphylococcus epidermidis. As to the kind of experiment: Bactericidal activity against glycopeptide-intermediate Staphylococcus epidermidis NRS6 at 2 times MIC after 24 hrs by time kill analysis. The data set is classed as functional, organism-based. The procedure, abridged:
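Time-kill in CAMHB with a starting inoculum of 5 × 10^5 to 1 × 10^6 CFU/ml from an overnight culture. […] Viable counts at 0, 4 and 24 h, with carryover handled by dilution. Bactericidal was defined as a ≥3-log10 CFU/ml fall at 24 h versus the inoculum. Run in duplicate.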

In data set [3] the test system is Staphylococcus epidermidis. As to the kind of experiment: Antimicrobial activity against methicillin-resistant Staphylococcus epidermidis 375 by broth microdilution method. In kind it is functional. Put shortly: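 Broth microdilution in cation-adjusted Mueller-Hinton broth following CLSI procedures. MIC and MBC determined for each strain. For daptomycin the broth was adjusted to 50 μg/ml calcium.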
For orientation: In broth dilution the organism is exposed to a series of concentrations in liquid medium.

Data set [4] relates to Staphylococcus epidermidis. As to the kind of experiment: Antimicrobial activity against methicillin-resistant Staphylococcus epidermidis 375 in acute infective endocarditis rabbit model assessed as bacterial titer per gram of vegetation at 6 mg/kg/day, iv after 48 hrs. In kind it is functional. Put shortly: (§2)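 New Zealand White rabbits (2 kg) with catheter-induced aortic valve endocarditis. Infected i.v. 48 h after catheter placement with 1 ml of about 1 × 10^9 CFU/ml. Bacteremia confirmed before therapy. Computer-controlled infusion via the vena cava simulated human PK for 48 h. Killed after 6 further half-lives. Vegetations cultured as log10 CFU/g; sterile meant no growth after one week. 15–17 animals per arm.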

Data set [5] deals with Staphylococcus epidermidis. Description: Antimicrobial activity against methicillin-resistant Staphylococcus epidermidis 375 in acute infective endocarditis rabbit model assessed as bacterial titer per gram of vegetation at 10 mg/kg/day, iv after 48 hrs. The data set is classed as functional. Put shortly:
as §2

The test system of data set [6] is Staphylococcus epidermidis. Description: Antimicrobial activity against methicillin-resistant Staphylococcus epidermidis isolates. The data set is classed as functional.
A short description of data set [7]: Cmax in rabbit at 10 mg/kg, iv. Conditions: in vivo.
The test system of data set [8] is Staphylococcus epidermidis. As to the kind of experiment: Antimicrobial activity against glycopeptide-intermediate Staphylococcus epidermidis NRS6 by broth microdilution method. In kind it is functional. The procedure, abridged:
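Broth microdilution in cation-adjusted Mueller-Hinton broth following CLSI procedures. MIC and MBC determined for each strain. For daptomycin the broth was adjusted to 50 μg/ml calcium. S. aureus ATCC 29213 served as the test control strain.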

For data set [9], the system named is Oryctolagus cuniculus. Description: Cmin in rabbit at 10 mg/kg/day, iv. Conditions: in vivo. The data set is classed as ADME, organism-based. Also noted: route intravenous. Put shortly:
(§3)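 Rabbits given drug i.v. over 15 min by computer-controlled infusion pump, designed to reproduce human serum PK (6 or 10 mg/kg/day human-equivalent regimens). Mean trough and Cmax measured in serum.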

Data set [10] concerns Staphylococcus epidermidis. As to the kind of experiment: Bactericidal activity against methicillin-resistant Staphylococcus epidermidis 375 at 2 times MIC after 24 hrs by time kill analysis. The data set is classed as functional, organism-based. The procedure, abridged: (§4)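 Time-kill in CAMHB. Overnight culture gave a final inoculum of 5 × 10^5 to 1 × 10^6 CFU/ml. […] Viable counts taken at 0, 4 and 24 h, with carryover removed by dilution. Bactericidal meant at least a 3-log10 CFU/ml fall at 24 h versus the inoculum. Run in duplicate.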

In data set [11] the test system is Staphylococcus epidermidis. As to the kind of experiment: Antimicrobial activity against glycopeptide-intermediate Staphylococcus epidermidis NRS6 in acute infective endocarditis rabbit model assessed as sterile vegetation level at 10 mg/kg/day, iv after 48 hrs. In kind it is functional. Put shortly: as §1
Data set [12] relates to Staphylococcus epidermidis. Description: Antimicrobial activity against glycopeptide-intermediate Staphylococcus epidermidis NRS6 in acute infective endocarditis rabbit model assessed as bacterial titer per gram of vegetation at 6 mg/kg/day, iv after 48 hrs. In kind it is functional. Put shortly: as §1
The test system of data set [13] is Staphylococcus epidermidis. As to the kind of experiment: Antimicrobial activity against methicillin-resistant Staphylococcus epidermidis 375 in acute infective endocarditis rabbit model assessed as sterile vegetation level at 6 mg/kg/day, iv after 48 hrs. The data set is classed as functional. The procedure, abridged: as §2
The subject of data set [14] is Staphylococcus epidermidis. As to the kind of experiment: Antimicrobial activity against glycopeptide-intermediate Staphylococcus epidermidis NRS6 in acute infective endocarditis rabbit model assessed as sterile vegetation level at 6 mg/kg/day, iv after 48 hrs. The data set is classed as functional. The procedure, abridged: as §1
For data set [15], the system named is Staphylococcus epidermidis. Description: Antimicrobial activity against methicillin-resistant Staphylococcus epidermidis 375 in acute infective endocarditis rabbit model assessed as sterile vegetation level at 10 mg/kg/day, iv after 48 hrs. The data set is classed as functional. Put shortly:
as §2

The nature of data set [16]: Cmax in rabbit at 10 mg/kg/day, iv. The data set is classed as ADME, organism-based, Oryctolagus cuniculus. Details: dose 10 mg/kg/day, route intravenous. Conditions: in vivo. The procedure, abridged: as §3
Data set [17] relates to Staphylococcus epidermidis. As to the kind of experiment: Antimicrobial activity against methicillin-resistant Staphylococcus epidermidis 375 in acute infective endocarditis rabbit model assessed as bacterial titer per gram of vegetation at 15 mg/kg administered every 12 hrs, iv measured after 48 hrs. The data set is classed as functional. The procedure, abridged:
as §2

Data set [18] deals with Staphylococcus epidermidis. As to the kind of experiment: Antimicrobial activity against methicillin-resistant Staphylococcus epidermidis 375 in acute infective endocarditis rabbit model assessed as sterile vegetation level at 15 mg/kg, iv administered every 12 hrs measured after 48 hrs. The data set is classed as functional. The procedure, abridged: as §2
Data set [19] deals with Staphylococcus epidermidis. As to the kind of experiment: Antimicrobial activity against glycopeptide-intermediate Staphylococcus epidermidis NRS6 in acute infective endocarditis rabbit model assessed as bacterial titer per gram of vegetation at 15 mg/kg administered every 12 hrs, iv measured after 48 hrs. The data set is classed as functional. Put shortly: as §2
Data set [20] deals with Staphylococcus epidermidis. Description: Bacteriostatic activity against methicillin-resistant Staphylococcus epidermidis 375 at 0.5 times MIC after 24 hrs by time kill analysis. In kind it is functional, organism-based. The procedure, abridged: as §4
The subject of data set [21] is Staphylococcus epidermidis. As to the kind of experiment: Antimicrobial activity against methicillin-resistant Staphylococcus epidermidis 375 in acute infective endocarditis rabbit model assessed as bacterial titer per gram of vegetation at 15 mg/kg administered every 6 hrs, iv measured after 48 hrs. The data set is classed as functional. The procedure, abridged: as §2

Data set [22] deals with Staphylococcus epidermidis. Description: Bacteriostatic activity against glycopeptide-intermediate Staphylococcus epidermidis NRS6 at 2 times MIC after 24 hrs by time kill analysis. In kind it is functional, organism-based. Put shortly:
as §4

The subject of data set [23] is Staphylococcus epidermidis. Description: Bacteriostatic activity against methicillin-resistant Staphylococcus epidermidis 375 at 2 times MIC after 24 hrs by time kill analysis. The data set is classed as functional, organism-based. Put shortly: as §4
Data set [24] concerns Oryctolagus cuniculus. Description: Cmin in methicillin-resistant Staphylococcus epidermidis 375 infected rabbit at 60 mg/kg, iv. The note with it: in vivo.
The test system of data set [25] is Staphylococcus epidermidis. Description: Antimicrobial activity against methicillin-resistant Staphylococcus epidermidis 375 in acute infective endocarditis rabbit model assessed as sterile vegetation level at 15 mg/kg, iv administered every 6 hrs measured after 48 hrs. The data set is classed as functional. The procedure, abridged: as §2
The test system of data set [26] is Staphylococcus epidermidis. Description: Bacteriostatic activity against glycopeptide-intermediate Staphylococcus epidermidis NRS6 at 0.5 times MIC after 24 hrs by time kill analysis. The data set is classed as functional, organism-based. The procedure, abridged: as §4
The test system of data set [27] is Staphylococcus epidermidis. As to the kind of experiment: Bacteriostatic activity against methicillin-resistant Staphylococcus epidermidis 375 at MIC after 24 hrs by time kill analysis. The data set is classed as functional, organism-based. Put shortly: as §4
Data set [28] concerns Staphylococcus epidermidis. As to the kind of experiment: Antimicrobial activity against glycopeptide-intermediate Staphylococcus epidermidis NRS6 in acute infective endocarditis rabbit model assessed as sterile vegetation level at 15 mg/kg administered every 12 hrs, iv measured after 48 hrs. In kind it is functional. Put shortly: as §2
The test system of data set [29] is Staphylococcus epidermidis. Description: Bacteriostatic activity against glycopeptide-intermediate Staphylococcus epidermidis NRS6 at MIC after 24 hrs by time kill analysis. The data set is classed as functional, organism-based. The procedure, abridged: as §4
Data set [30] has as its system Staphylococcus epidermidis. As to the kind of experiment: Bactericidal activity against glycopeptide-intermediate Staphylococcus epidermidis NRS6 assessed as reduction in bacterial CFU at 2 times MIC after 24 hrs by time kill analysis. The data set is classed as functional.

In brackets after ≈: the same amount, converted by molar mass. Activity calls are given as the source filed them. Where only a bound is given, the exact number is not on record here.

Usually MBC stands for the smallest concentration meeting the test's criterion for killing. Low values mean greater bactericidal potency, high ones weaker bactericidal potency. The MIC is the least concentration at which growth counts as inhibited. A lower MIC goes with inhibition by little substance. As a reminder, the Cmax is the maximum level reached in the sampled fluid or tissue. Take `CCCCCCCCCC(=O)N[C@@H](Cc1c[nH]c2ccccc12)C(=O)N[C@H](CC(N)=O)C(=O)N[C@@H](CC(=O)O)C(=O)N[C@@H]1C(=O)NCC(=O)N[C@@H](CCCN)C(=O)N[C@@H](CC(=O)O)C(=O)N[C@H](C)C(=O)N[C@@H](CC(=O)O)C(=O)NCC(=O)N[C@H](CO)C(=O)N[C@@H]([C@H](C)CC(=O)O)C(=O)N[C@@H](CC(=O)c2ccccc2N)C(=O)O[C@@H]1C`: the log10cfu in [1] is on record as 3.9; in data set [4] it was 0; in [5] it was 0; in [12], 3.7. The outcome in data set [2] and in data set [10] was Active. In addition, the MBC in data set [3] stood at 1 µg/mL (≈ 0.617 µM); in data set [8] it was 4 µg/mL (≈ 2.47 µM). The MIC is 0.5 µg/mL (≈ 0.309 µM) in data set [3], no less than 2 µg/mL in data set [6] and 2 µg/mL (≈ 1.23 µM) in [8]. Also, the Cmax in [7] and in data set [16] was 146 µg/mL in each case. Further, in the data set with Oryctolagus cuniculus [9], the Cmin was 18.04 µg/mL. In addition, the Activity in data set [11] came out at 0%; in [13] it was 60%; in data set [14], 6%; in data set [15], 73%.

In data set [8], `CO[C@H]1/C=C/O[C@@]2(C)Oc3c(C)c(O)c4c(O)c(c(/C=N/N5CCN(C)CC5)c(O)c4c3C2=O)NC(=O)/C(C)=C\C=C\[C@H](C)[C@H](O)[C@@H](C)[C@@H](O)[C@@H](C)[C@H](OC(C)=O)[C@@H]1C` [RIFAMPIN] returned an MBC greater than 0.25 µg/mL and an MIC of 0.008 µg/mL (≈ 0.00972 µM).

Consider `CN[C@H](CC(C)C)C(=O)N[C@H]1C(=O)N[C@@H](CC(N)=O)C(=O)N[C@H]2C(=O)N[C@H]3C(=O)N[C@H](C(=O)N[C@H](C(=O)O)c4cc(O)cc(O)c4-c4cc3ccc4O)[C@H](O)c3ccc(c(Cl)c3)Oc3cc2cc(c3O[C@@H]2O[C@H](CO)[C@@H](O)[C@H](O)[C@H]2O[C@H]2C[C@](C)(N)[C@H](O)[C@H](C)O2)Oc2ccc(cc2Cl)[C@H]1O` [VANCOMYCIN], for which the log10cfu in [17] came out at 2; in data set [19], 7.1; in [21] it was 2. For the same compound, the figures for the Activity in [18], in data set [25] and in data set [28] were 19%, 33% and 0%, respectively. Moreover, the values for the MBC in data set [3] and in [8] were 4 µg/mL (≈ 2.76 µM) and 16 µg/mL (≈ 11 µM), respectively. The outcome in [20], in [22], in data set [23], in data set [26], in data set [27] and in data set [29] was Active. The compound further came in with an MIC in data set [8] of 8 µg/mL (≈ 5.52 µM). Further, the Cmin with Oryctolagus cuniculus [24] was determined as 20 µg/mL. For the same compound, in data set [30], the “fold change (FC)” value turned out to be 2.8.

In data set [8], GENTAMICIN showed an MIC of 64 µg/mL.
